Data: ChEMBL document CHEMBL1134956, “Relating the structure, activity, and physical properties of ultrashort-acting benzodiazepine receptor agonists” (Bioorg Med Chem Lett, 2002)
≈ marks a conversion by molar mass, not a printed value.

Tests used:
[1] = Aqueous solubility at pH 3 was determined; type: physicochemical
In short: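 Solubility of a saturated sample at pH 3, read by visual inspection or UV assay. The pH 3 value was cross-checked against solubility at other pH values and spectrophotometric pKa values.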

[2] = Selectivity by the ratio of binding affinity of acid to the binding affinity of its ester
Rattus norvegicus [3] = test: Compound was tested for its initial (rat) loss-of-righting reflex LORR recovery time at a dose of 25 mg/kg; type: functional, organism-based; design: dose 25 mg/kg; unit not given here
In short: (§1)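 Rat loss-of-righting-reflex test, after the method of ref 14. The compound is given as a bolus injection in 50% PEG/25% EtOH/25% saline. Initial and total recovery times are recorded in min.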

Rattus norvegicus [4] = test: Compound was tested for its total (rat) loss-of-righting reflex LORR recovery time at a dose of 25 mg/kg; type: functional, organism-based; design: dose 25 mg/kg; unit not given here; in short: as §1
[5] = Binding affinity against rat benzodiazepine (BZD) receptor
Rattus norvegicus [6] = test: Compound was tested for its total (rat) loss-of-righting reflex LORR recovery time at a dose of 30 mg/kg; type: functional, organism-based; design: dose 30 mg/kg
Rattus norvegicus [7] = test: Compound was tested for its initial (rat) loss-of-righting reflex LORR recovery time at a dose of 30 mg/kg; type: functional, organism-based; design: dose 30 mg/kg; in short: as §1
Rattus norvegicus [8] = test: Compound was tested for its initial (rat) loss-of-righting reflex LORR recovery time at a dose of 50 mg/kg; type: functional, organism-based; design: dose 50 mg/kg; in short: as §1
Rattus norvegicus [9] = test: Compound was tested for its total (rat) loss-of-righting reflex LORR recovery time at a dose of 50 mg/kg; type: functional, organism-based; design: dose 50 mg/kg; in short: as §1

## CNC1=Nc2ccc(Cl)cc2C(c2ccccc2F)=N[C@H]1CCC(=O)OC
[1]
  solubility: 13000 µg/mL (≈ 33.5 mM)
[2]
  Selectivity: 156
Rattus norvegicus [3]
  Recovery time: 15
Rattus norvegicus [4]
  Recovery time: 22
[5]
  Ki: 96 nM

## COC(=O)CC[C@@H]1N=C(c2ccccn2)c2cc(Cl)ccc2-n2cc(C)nc21
[1]
  solubility: 2000 µg/mL (≈ 5.07 mM)
[2]
  Selectivity: 156
Rattus norvegicus [3]
  Recovery time: 13
Rattus norvegicus [4]
  Recovery time: 15
[5]
  Ki: 60 nM

## COC(=O)CC[C@@H]1N=C(c2ccccc2F)c2cc(Cl)ccc2N=C1NCCc1ccncc1
[5]
  Ki: 792 nM

## COC(=O)CC[C@@H]1N=C(c2ccccc2F)c2cc(Cl)ccc2N=C1NCCO
[5]
  Ki: 303 nM

## CNC1=Nc2ccc(Cl)cc2C(c2ccccc2)=[N+]([O-])C1 [CHLORDIAZEPOXIDE]
[5]
  Ki: 438 nM

## COC(=O)CC[C@@H]1N=C(c2ccccc2F)c2cc(Cl)ccc2N=C1NCC(C)C
[5]
  Ki: 1010 nM

## COC(=O)CC[C@@H]1N=C(c2ccccn2)c2cc(Cl)ccc2-n2c1nc(C)c2C
[2]
  Selectivity: 40
[5]
  Ki: 130 nM

## COC(=O)CC[C@@H]1N=C(c2ccccn2)c2cc(Cl)ccc2-n2c(C)cnc21
[1]
  solubility: 13000 µg/mL (≈ 32.9 mM)
[2]
  Selectivity: 147
Rattus norvegicus [3]
  Recovery time: 9
Rattus norvegicus [4]
  Recovery time: 11
[5]
  Ki: 98 nM

## COC(=O)CC[C@@H]1N=C(c2ccccc2F)c2cc(Cl)ccc2N=C1NCc1ccncc1
[5]
  Ki: 1230 nM

## COC(=O)CC[C@@H]1N=C(c2ccccc2F)c2cc(Cl)ccc2-n2ccnc21
[2]
  Selectivity: 64
Rattus norvegicus [3]
  Recovery time: 17
Rattus norvegicus [4]
  Recovery time: 23
[5]
  Ki: 7 nM

## COC(=O)CC[C@@H]1N=C(c2ccccc2F)c2cc(Cl)ccc2NC1=O
[1]
  solubility: < 3000 µg/mL
[2]
  Selectivity: 984
Rattus norvegicus [3]
  Recovery time: 9
Rattus norvegicus [4]
  Recovery time: 24
[5]
  Ki: 7 nM

## COC(=O)CC[C@@H]1N=C(c2ccccc2F)c2cc(Cl)ccc2-n2c(C)cnc21
[1]
  solubility: < 1000 µg/mL
[2]
  Selectivity: 74
Rattus norvegicus [3]
  Recovery time: 23
Rattus norvegicus [4]
  Recovery time: 33
[5]
  Ki: 8 nM

## COC(=O)CC[C@@H]1N=C(c2ccccc2F)c2cc(Cl)ccc2N=C1NCCc1c[nH]cn1
[5]
  Ki: 208 nM

## Cc1ncc2n1-c1ccc(Cl)cc1C(c1ccccc1F)=NC2 [MIDAZOLAM]
[1]
  solubility: ≥ 8000 µg/mL
Rattus norvegicus [6]
  Recovery time: 121 mg/kg
Rattus norvegicus [7]
  Recovery time: 23 mg/kg
[5]
  Ki: 2 nM

## COC(=O)CC[C@@H]1N=C(c2ccccn2)c2cc(Cl)ccc2-n2ccnc21
[2]
  Selectivity: 176
Rattus norvegicus [3]
  Recovery time: 7
Rattus norvegicus [4]
  Recovery time: 10
[5]
  Ki: 79 nM

## COC(=O)CC[C@H]1N=C(c2ccccc2F)c2cc(Cl)ccc2-n2c1cnc2C
[2]
  Selectivity: 28
[5]
  Ki: 3570 nM

## COC(=O)CC[C@@H]1N=C(c2ccccc2F)c2cc(Cl)ccc2-n2c1cnc2C
[2]
  Selectivity: 226
Rattus norvegicus [3]
  Recovery time: 20
Rattus norvegicus [4]
  Recovery time: 24
[5]
  Ki: 11 nM

## COC(=O)CC[C@@H]1N=C(c2ccccc2F)c2cc(Cl)ccc2-n2cc(C)nc21
[2]
  Selectivity: 156
Rattus norvegicus [3]
  Recovery time: 6
Rattus norvegicus [4]
  Recovery time: 21
[5]
  Ki: 7 nM

## COC(=O)CC[C@@H]1N=C(c2ccccn2)c2cc(Cl)ccc2NC1=O
[1]
  solubility: 1000 µg/mL (≈ 2.79 mM)
[2]
  Selectivity: 46
Rattus norvegicus [8]
  Recovery time: 9 mg/kg
Rattus norvegicus [9]
  Recovery time: 16 mg/kg
[5]
  Ki: 139 nM

## CCNC1=Nc2ccc(Cl)cc2C(c2ccccc2F)=N[C@H]1CCC(=O)OC
[5]
  Ki: 146 nM

## COC(=O)CC[C@@H]1N=C(c2ccccc2F)c2cc(Cl)ccc2N=C1NCc1ccccc1
[5]
  Ki: 875 nM
